Rows were chosen to be rich in hits. Some 2.2% of all compounds tested hit in one or more screens of this group.
NR2E3 ag-1 – inhibitors of NR2E3-RetCOR corepressor binding, primary screen, NR2E3 agonist project, biochemical, TR-FRET, GST-NR2E3, biotin-RetCOR | Photoreceptor-specific nuclear receptor (Homo sapiens), Q9Y5X4 | inhibition of corepressor binding, % at 4.78 µM | actives 0.12% (n = 320,000) | 1536-well;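 active = percent inhibition above the cutoff of mean plus 3 SD of all tested compounds, set per screening campaign, cut at about 20% in these data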;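 also: 0% = DMSO wells and 100% = biotin wells as full block of FRET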
Target sequence (Q9Y5X4 whole entry, looked up): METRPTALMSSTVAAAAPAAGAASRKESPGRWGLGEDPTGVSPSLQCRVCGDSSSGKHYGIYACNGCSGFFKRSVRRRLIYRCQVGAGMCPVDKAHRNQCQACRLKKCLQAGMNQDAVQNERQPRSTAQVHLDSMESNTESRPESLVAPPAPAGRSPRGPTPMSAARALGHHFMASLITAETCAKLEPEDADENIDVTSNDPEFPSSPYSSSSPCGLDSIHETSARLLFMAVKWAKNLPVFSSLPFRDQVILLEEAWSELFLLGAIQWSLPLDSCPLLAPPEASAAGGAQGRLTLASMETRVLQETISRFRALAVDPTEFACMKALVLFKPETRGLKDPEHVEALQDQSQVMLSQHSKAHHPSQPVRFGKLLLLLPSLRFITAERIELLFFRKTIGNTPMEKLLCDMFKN
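Material: NR2E3–RetCOR corepressor complex | Quantity: 1.35 nM GST-tagged NR2E3 final | Schedule: 5 h at 4 °C | Replication: Singlicate compound wells | Reagent: RetCOR corepressor, biotinylated, 7 nM | Controls: Biotin wells as high control, 0.6% DMSO wells as low control | Signal: TR-FRET, Eu(K)-anti-GST donor, streptavidin-D2 acceptor, ex 340, em 617/671 nm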
FGF22 binding-1 – binders of human FGF22 protein, primary screen, FGF22 synaptogenesis inhibitor project, biophysical, thermal shift, single point; Fibroblast growth factor 22 (Homo sapiens), Q9HCT0; actives 1.5% (n = 340,000); AID 651658, 2012; recombinant FGF22 thermal shift, SYPRO orange fluorescence; percent of sucrose octasulfate shift, DMSO zero; activity (Tm shift, normalised), % at 9.99 µM;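 active = mean Tm shift, scaled 0 neutral to 100 positive control, at about 1.3% or above, every replicate too, limit read from the data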
697 NFkB inh – inhibitors of PMA/ionomycin-induced NF-kB reporter, 697 cells, primary screen, B-cell NF-kB inhibitor project, cell-based, luminescence, uHTS; 697 B-cell NF-kB luciferase reporter, 16 h; inhibition, % at 4 µM; actives 0.33% (n = 330,000); AID 435022, 2010; in the data active = inhibition above about 35%
miR122 inh – miR-122 Renilla sensor signal increase in Huh7, primary screen, miR-122 inhibitor project, cell-based, single point, plate reader; Huh7 miR-122 Renilla luciferase sensor, 48 h; neutral wells = 0, positive control = 100; activation (reporter increase), % at 12.5 µM; actives 0.3% (n = 340,000); AID 602342, 2012;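 active = mean replicate activation score at least 90 and every replicate individually at or above 90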;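 also: higher luciferase means less miR-122 activity so hits act as miR-122 inhibitors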
NR2E3 ag-2 – NR2E3 agonists in two-hybrid cells, primary screen, cell-based, luminescence, CHO-S, Gal4-NCOR/VP16-NR2E3. Photoreceptor-specific nuclear receptor (Homo sapiens), Q9Y5X4. luciferase. inhibition of corepressor binding, % at 3.98 µM. actives 0.35% (n = 360,000);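 active = inhibition above the mean of all tested compounds plus 3 SD, cut at about 70% in these data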;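 also: 0% = DMSO with NR2E3 transfected cells and 100% = cells lacking NR2E3 construct; higher means lower luciferase signal from less NR2E3 corepressor binding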
Jurkat NFkB inh – inhibitors of induced NF-kB luciferase reporter, primary screen, TCR NF-kB activation inhibitor project, cell-based, luminescence, uHTS. Jurkat, PMA/ionomycin-induced NF-kB luciferase reporter. inhibition, % at 4 µM. actives 0.53% (n = 330,000); in the data active = inhibition above about 50%
FGF22 binding-2 – binders of human FGF22 protein, dose response, FGF22 synaptogenesis inhibitor project, biophysical, thermal shift, cherry-pick retest; shares compounds with FGF22 binding-1; thermal shift activity, °C (ΔTm) at 38 µM; recombinant FGF22 thermal shift, SYPRO orange fluorescence; actives 2% (n = 1,000);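 active = fitted rise in melting shift crosses a set limit at or below the top valid dose tested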
TSA no protein – compound-only thermal shift signal without protein, dose response, artefact control for FGF22 binder project, biochemical, cherry-picked samples, RT-PCR instrument | actives 2% (n = 1,000) | AC50, µM (series often up to 38 µM) | AID 743019, 2013 | compound-only SYPRO orange thermal shift counter-screen, no protein | shares compounds with FGF22 binding-1;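 active = rising signal whose fitted curve reaches the 0.54 level within the top valid dose, showing a melting point, actives reach about 13 µM in these data; inactive = the rest, including activity in the opposite direction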; also: value is where the raw curve crosses a fixed level and not half-maximal
An asterisk follows results filed as active; i = inactive; / = no result shown; [ ] = another dose, or the depositor's remark.

SMILES	NR2E3 ag-1	FGF22 binding-1	697 NFkB inh	miR122 inh	NR2E3 ag-2	Jurkat NFkB inh	FGF22 binding-2	TSA no protein
O=C(CC1CC1)N1CC2(C1)[C@H](c1ccccc1)[C@H](CO)N2C(=O)c1cccnc1	/	-0.1	/	/	/	/	/	/
CCOc1ccc(NC(=O)CC2C(=O)N(c3ccc(OC)cc3)C(=S)N2Cc2ccccn2)cc1 (centres undefined)	0.0	2.0*	2.5	21.8	-15.1	0.4	-0.188	i
CN(C)c1ccc(N=Nc2ccc3ncccc3c2)cc1	/	0.2	/	-4.9	-106.4	/	/	/
CCNC(=O)CC1C(=O)N(c2ccc(OC)cc2)C(=O)N1Cc1ccc(OC)cc1 (centres undefined)	-1.9	/	6.5	1.4	2.0	7.2	/	/
COC(=O)C1Cc2c([nH]c3ccccc23)C2CCC(=O)N12 (centres undefined)	/	-0.1	/	/	-3.0	/	/	/
C[C@@H]1CCCCO[C@H](CN(C)C(=O)Nc2ccc3c(c2)OCO3)[C@@H](C)CN([C@H](C)CO)C(=O)c2cc(N(C)C)ccc2O1	/	0.2	/	2.1[16.7 µM]	/	/	/	/
COc1cc(NC(=O)c2cccs2)c(OC)cc1NC(=O)Nc1ccc(F)cc1	/	1.4*	-22.2	-3.2	0.8	-15.3	-0.01	i
Cc1cc(NC(=O)Nc2cccc(Cl)c2)no1	/	-0.2	/	0.7	-58.1	/	/	/
CO[C@@H](CN(C)S(=O)(=O)c1cccc(Cl)c1)[C@@H](C)CN(C(=O)Nc1ccccc1F)[C@H](C)CO	/	0.7	/	/	/	/	/	/
C[C@@H]1CN([C@H](C)CO)C(=O)c2cc(NC(=O)CCN3CCOCC3)ccc2O[C@H]1CN(C)S(=O)(=O)c1ccc(F)cc1	/	-0.2	/	-5.4[16.7 µM]	/	/	/	/
O=C(Nc1ccc2c(c1)OCO2)N[C@H]1CC[C@H](CCNC(=O)C2CCOCC2)O[C@H]1CO	/	-0.1	/	/	/	/	/	/
CCCCn1c(NC(=O)c2ccccc2)c(C#N)c2nc3ccccc3nc21	/	/	/	6.7	-9.3	/	/	/
C[C@@H]1CN([C@@H](C)CO)C(=O)c2cccc(NS(=O)(=O)c3cn(C)cn3)c2O[C@@H]1CN(C)S(=O)(=O)c1ccc(Cl)cc1	/	1.5*	/	-12.3[16.7 µM]	/	/	0.161	i
C[C@@H]1CN([C@@H](C)CO)C(=O)c2cccc(NC(=O)c3ccc(-c4nccs4)cc3)c2O[C@@H]1CN(C)C	/	5.0*	/	-3.2[16.7 µM]	/	/	0.098	i
COc1nc(-c2ccc(Cl)cc2)nnc1C	0.9	1.4*	-7.1	/	-9.5	-8.4	-0.009	i
O=C(NCC[C@@H]1CC[C@H](NC(=O)C2CC2)[C@H](CO)O1)Nc1ccc(C(F)(F)F)cc1	/	-0.1	/	/	/	/	/	/
CO[C@@H](CN(C)S(=O)(=O)c1cccc(Cl)c1)[C@@H](C)CN([C@H](C)CO)S(=O)(=O)c1cccc(Cl)c1	/	1.6*	/	/	/	/	0.25[42 µM]	i
COc1ccc(S(=O)(=O)N(C)C[C@@H]2Oc3c(NC(=O)c4cc(C)nn4C)cccc3C(=O)N([C@H](C)CO)C[C@H]2C)cc1	/	1.3*	/	1.1[16.7 µM]	/	/	0.088[42 µM]	i

Screens: PubChem BioAssay, several laboratories
